Results from ChEMBL document CHEMBL1147041, “Modulation of human neural stem cell differentiation in Alzheimer (APP23) transgenic mice by phenserine” (2007).
Calls of active or inactive are those of the source. The calls are words filed in the database; no cut-off is given here.

Tests used:
[1] = system: Mus musculus; assay: Decrease in amyloid precursor protein expression in APP23 transgenic mouse cerebral cortices at 25 mg/kg/day, ip for 14 days by Western blot relative to control; format: functional, organism-based
[2] = Effect on glial differentiation of human neural stem cells transplanted in APP23 transgenic mouse hippocampus assessed as reduction of GFAP+/BrdU+ count at 25 mg/kg/day, ip for 14 days by fluorescent immunohistochemistry; format: functional, Neural stem cell; parameters: scale not given: the % may be the effect or the level left; details: route intraperitoneal
Procedure, shortened: (§1)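 Mice received daily i.p. drug or saline for 14 days. BrdU-labelled (3 µM, 48 h) fetal human neural stem cells, ≈105 cells, were then injected into the right lateral ventricle with no immunosuppression. Daily injections resumed for 1 week after a 2-day recovery. At 6 weeks, 20 µm coronal sections from paraformaldehyde-perfused brains were double-stained for BrdU plus GFAP or β-III tubulin. Cells were counted bilaterally at ×400 on 4–6 sections per mouse, n = 6–7 per group, and compared by ANOVA.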

[3] = system: Mus musculus; assay: Decrease in amyloid precursor protein expression in APP23 transgenic mouse hippocampus at 25 mg/kg/day, ip for 14 days by Western blot relative to control; format: functional; parameters: scale not given: the % may be the effect or the level left; details: route intraperitoneal
[4] = system: Mus musculus; assay: Decrease in amyloid precursor protein expression in wild type mouse cerebral cortices at 25 mg/kg/day, ip for 14 days by Western blot relative to control; format: functional, organism-based
[5] = Effect on neuronal differentiation of human neural stem cells transplanted in wild type mouse hippocampus CA1 region assessed as increase of beta-3 tubulin+/BrdU+ count at 25 mg/kg/day, ip for 14 days; format: functional, Neural stem cell; details: route intraperitoneal; procedure, shortened: as §1
[6] = Effect on neuronal differentiation of human neural stem cells transplanted in APP23 transgenic mouse somatosensory region assessed as increase of beta-3 tubulin+/BrdU+ count at 25 mg/kg/day, ip for 14 days; format: functional, Neural stem cell; details: route intraperitoneal; procedure, shortened: as §1
[7] = Effect on neuronal differentiation of human neural stem cells transplanted in APP23 transgenic mouse hippocampus CA1 region assessed as increase of beta-3 tubulin+/BrdU+ count at 25 mg/kg/day, ip for 14 days; format: functional, Neural stem cell; details: route intraperitoneal; procedure, shortened: as §1
[8] = Effect on neuronal differentiation of human neural stem cells transplanted in APP23 transgenic mouse hippocampus CA2 region assessed as increase of beta-3 tubulin+/BrdU+ count at 25 mg/kg/day, ip for 14 days; format: functional, Neural stem cell; details: route intraperitoneal; procedure, shortened: as §1
[9] = system: Mus musculus; assay: Decrease in glial fibrillary acidic protein expression in APP23 transgenic mouse hippocampus at 25 mg/kg/day, ip for 14 days by Western blot relative to control; format: functional; parameters: scale not given: the % may be the effect or the level left; details: route intraperitoneal
[10] = Effect on neuronal differentiation of human neural stem cells transplanted in APP23 transgenic mouse motor cortex region assessed as increase of beta-3 tubulin+/BrdU+ count at 25 mg/kg/day, ip for 14 days; format: functional, Neural stem cell; details: route intraperitoneal; procedure, shortened: as §1

In the case of CN1CC[C@]2(C)c3cc(OC(=O)Nc4ccccc4)ccc3N(C)C12 (stereo not given in full), the Activity [1] was “Active”, the Activity [2] was 28% and the Activity [3] was 38%. The Activity [4] was “Active”, the Activity [5] was 40% and the Activity [6] was 32%. It also gave an Activity [7] of 32%, an Activity [8] of 32% and an Activity [9] of 36%. The Activity [10] was 32%.
